Reference: ChEMBL document CHEMBL2440008, “Identification of 2-aminooxazole amides as acyl-CoA: diacylglycerol acyltransferase 1 (DGAT1) inhibitors through scaffold hopping strategy” (Bioorg Med Chem Lett, 2013)
≈ marks a conversion by molar mass, not a printed value.

Experiments:
[1] = system: Mus musculus; experiment: Antidyslipidemic activity in C57BL/6J mouse postprandial triglyceridemia model assessed as reduction in plasma triglyceride level at 10 mg/kg, po treated 15 mins prior to corn oil-challenge measured after 2 hrs by colorimetric method relative to control; assay type: functional; parameters: scale not given: the % may be the effect or the level left
How it was run: (§1)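 Male C57BL/6J mice fasted overnight; oral dose in 20% hydroxypropyl-b-cyclodextrin vehicle (vehicle alone for controls) 15 min before 0.25 mL corn oil challenge at time 0. Terminal blood taken by heart puncture under anesthesia at 2 h; plasma triglycerides measured colorimetrically by enzymatic TG reagent with absorbance read on a microplate reader, compared with vehicle-treated controls.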

[2] = biological target: T1, Diacylglycerol O-acyltransferase 1 (Mus musculus, UniProt Q9Z2A7); experiment: Inhibition of mouse DGAT-1
T1 sequence (Q9Z2A7 whole entry): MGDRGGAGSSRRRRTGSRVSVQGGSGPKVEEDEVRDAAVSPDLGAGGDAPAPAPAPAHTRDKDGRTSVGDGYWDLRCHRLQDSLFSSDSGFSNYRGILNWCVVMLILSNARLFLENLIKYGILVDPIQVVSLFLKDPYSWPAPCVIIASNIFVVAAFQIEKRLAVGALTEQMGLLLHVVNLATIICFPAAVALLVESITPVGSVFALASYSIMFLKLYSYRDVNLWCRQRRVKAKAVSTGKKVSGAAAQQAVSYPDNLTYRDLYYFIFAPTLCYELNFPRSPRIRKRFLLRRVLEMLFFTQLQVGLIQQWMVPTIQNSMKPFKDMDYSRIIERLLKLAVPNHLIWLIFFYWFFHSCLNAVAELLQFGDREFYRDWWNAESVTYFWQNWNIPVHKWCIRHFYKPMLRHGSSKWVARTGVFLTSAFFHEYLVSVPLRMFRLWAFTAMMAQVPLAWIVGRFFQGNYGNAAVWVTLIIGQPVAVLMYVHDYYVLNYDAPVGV

[3] = AUC in po dosed rat; assay type: ADME, organism-based; settings: plasma
[4] = biological target: T2, Cytochrome P450 2D6 (Homo sapiens, UniProt P10635); experiment: Inhibition of CYP2D6 (unknown origin) preincubated prior to substrate addition; assay type: ADME
Target sequence in this assay (P10635 whole entry): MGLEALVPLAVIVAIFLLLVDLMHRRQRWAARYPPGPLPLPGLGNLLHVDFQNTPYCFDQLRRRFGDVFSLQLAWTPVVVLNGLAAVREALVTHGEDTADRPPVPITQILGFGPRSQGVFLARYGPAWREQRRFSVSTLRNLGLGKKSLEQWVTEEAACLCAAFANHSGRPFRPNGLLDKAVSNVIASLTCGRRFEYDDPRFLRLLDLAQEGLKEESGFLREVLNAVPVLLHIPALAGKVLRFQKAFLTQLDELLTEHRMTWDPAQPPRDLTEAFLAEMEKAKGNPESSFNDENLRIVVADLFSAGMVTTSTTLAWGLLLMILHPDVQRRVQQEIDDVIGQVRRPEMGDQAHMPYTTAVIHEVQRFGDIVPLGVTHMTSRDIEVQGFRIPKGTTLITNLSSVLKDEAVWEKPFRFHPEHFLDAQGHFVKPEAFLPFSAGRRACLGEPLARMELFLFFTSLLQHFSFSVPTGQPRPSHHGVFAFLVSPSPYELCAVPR

[5] = system: Mus musculus; experiment: Antidyslipidemic activity in C57BL/6J mouse postprandial triglyceridemia model assessed as reduction in plasma triglyceride level at 3 mg/kg, po treated 15 mins prior to corn oil-challenge measured after 2 hrs by colorimetric method relative to control; assay type: functional; parameters: scale not given: the % may be the effect or the level left; how it was run: as §1
[6] = Plasma protein binding (unknown origin); assay type: ADME, cell-free; settings: read-out: PPB (converted)
[7] = biological target: T3, Cytochrome P450 2C9 (Homo sapiens, UniProt P11712); experiment: Inhibition of CYP2C9 (unknown origin) coincubated with substrate; assay type: ADME
[8] = Solubility of the compound; assay type: physicochemical
[9] = biological target: T2, Cytochrome P450 2D6; experiment: Inhibition of CYP2D6 (unknown origin) coincubated with substrate
Target sequence in this assay (P10635 whole entry, looked up): as the sequence (P10635 whole entry) above

[10] = biological target: T3, Cytochrome P450 2C9; experiment: Inhibition of CYP2C9 (unknown origin) preincubated prior to substrate addition; assay type: ADME
[11] = Clearance in human hepatocytes measured per 10^6 cells; assay type: ADME, cell-based, Hepatocyte; settings: read-out: CLH
[12] = biological target: T4, Cytochrome P450 3A4 (Homo sapiens, UniProt P08684); experiment: Inhibition of CYP3A4 (unknown origin) preincubated prior to substrate addition; assay type: ADME
[13] = biological target: T4, Cytochrome P450 3A4; experiment: Inhibition of CYP3A4 (unknown origin) coincubated with substrate; assay type: ADME
[14] = biological target: hERG (Homo sapiens, UniProt Q12809); experiment: Inhibition of human ERG at 10 uM relative to control
Sequence of hERG (Q12809 whole entry): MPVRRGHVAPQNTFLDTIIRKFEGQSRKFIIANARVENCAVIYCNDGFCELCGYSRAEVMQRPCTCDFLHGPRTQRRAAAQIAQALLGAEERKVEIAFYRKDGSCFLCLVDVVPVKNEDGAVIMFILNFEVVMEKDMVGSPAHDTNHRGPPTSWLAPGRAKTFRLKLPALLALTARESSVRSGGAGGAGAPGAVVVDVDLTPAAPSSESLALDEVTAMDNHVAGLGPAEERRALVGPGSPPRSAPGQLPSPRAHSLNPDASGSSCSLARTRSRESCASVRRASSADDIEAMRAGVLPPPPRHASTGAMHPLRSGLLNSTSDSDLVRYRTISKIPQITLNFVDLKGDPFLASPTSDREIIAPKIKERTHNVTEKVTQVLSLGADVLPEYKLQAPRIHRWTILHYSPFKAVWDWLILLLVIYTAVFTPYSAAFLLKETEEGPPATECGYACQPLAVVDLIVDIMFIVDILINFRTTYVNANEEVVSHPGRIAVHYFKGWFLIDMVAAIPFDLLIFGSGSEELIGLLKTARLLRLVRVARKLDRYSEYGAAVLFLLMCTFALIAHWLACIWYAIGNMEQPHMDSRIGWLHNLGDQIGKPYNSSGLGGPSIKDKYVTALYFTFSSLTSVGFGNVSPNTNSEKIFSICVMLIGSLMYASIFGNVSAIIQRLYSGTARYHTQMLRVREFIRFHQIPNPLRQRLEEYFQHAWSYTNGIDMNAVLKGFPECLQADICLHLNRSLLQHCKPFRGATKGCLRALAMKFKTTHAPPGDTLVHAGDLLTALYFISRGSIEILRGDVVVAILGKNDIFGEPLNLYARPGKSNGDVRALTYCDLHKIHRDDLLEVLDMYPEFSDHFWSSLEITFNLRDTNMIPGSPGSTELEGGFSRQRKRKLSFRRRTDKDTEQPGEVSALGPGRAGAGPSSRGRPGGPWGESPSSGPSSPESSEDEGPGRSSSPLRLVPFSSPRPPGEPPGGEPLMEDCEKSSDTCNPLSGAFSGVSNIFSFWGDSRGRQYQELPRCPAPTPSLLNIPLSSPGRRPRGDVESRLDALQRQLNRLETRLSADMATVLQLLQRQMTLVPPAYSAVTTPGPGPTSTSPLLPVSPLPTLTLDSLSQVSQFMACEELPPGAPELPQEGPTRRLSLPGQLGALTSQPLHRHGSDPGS

T4 sequence (P08684 whole entry): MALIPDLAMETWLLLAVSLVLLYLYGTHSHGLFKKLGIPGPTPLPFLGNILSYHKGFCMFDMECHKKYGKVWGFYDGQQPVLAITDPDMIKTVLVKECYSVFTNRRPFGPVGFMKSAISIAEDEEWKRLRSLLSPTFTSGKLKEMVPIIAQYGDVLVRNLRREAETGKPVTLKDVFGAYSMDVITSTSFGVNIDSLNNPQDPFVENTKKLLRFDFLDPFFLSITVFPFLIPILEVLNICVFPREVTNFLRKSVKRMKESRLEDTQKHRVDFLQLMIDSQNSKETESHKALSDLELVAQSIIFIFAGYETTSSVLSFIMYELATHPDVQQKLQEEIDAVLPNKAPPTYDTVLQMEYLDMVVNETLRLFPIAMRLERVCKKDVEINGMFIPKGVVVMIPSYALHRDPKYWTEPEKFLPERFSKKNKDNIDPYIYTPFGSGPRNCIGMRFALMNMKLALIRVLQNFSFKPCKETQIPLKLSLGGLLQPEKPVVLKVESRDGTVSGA
T3 sequence (P11712 whole entry): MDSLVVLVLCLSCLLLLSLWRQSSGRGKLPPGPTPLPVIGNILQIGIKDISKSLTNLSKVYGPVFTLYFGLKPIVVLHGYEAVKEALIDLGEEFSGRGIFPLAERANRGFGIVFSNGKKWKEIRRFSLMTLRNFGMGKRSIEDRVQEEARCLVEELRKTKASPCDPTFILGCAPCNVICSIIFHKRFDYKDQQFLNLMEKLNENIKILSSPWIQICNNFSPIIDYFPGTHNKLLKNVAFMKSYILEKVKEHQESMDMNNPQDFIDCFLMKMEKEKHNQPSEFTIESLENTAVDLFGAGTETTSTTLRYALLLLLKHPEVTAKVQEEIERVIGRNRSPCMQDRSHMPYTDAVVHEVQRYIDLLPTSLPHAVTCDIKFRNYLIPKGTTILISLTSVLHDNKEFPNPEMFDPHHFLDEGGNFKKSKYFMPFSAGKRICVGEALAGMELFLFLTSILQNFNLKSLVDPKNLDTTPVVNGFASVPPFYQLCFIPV

SMILES: O=C(Nc1ccc(N2CCN(C(=O)OC3CCCC3)CC2)nc1)c1oc(N2CCCCC2)nc1C(F)(F)F
- Activity [1]: -27%

SMILES: O=C(Nc1ccc(N2CCCN(C(=O)Nc3ccccc3Cl)CC2)nc1)c1oc(N2CCCCC2)nc1C(F)(F)F
- IC50 [2]: 0.134 µM

SMILES: O=C(Nc1ccc(N2CCN(c3ncccc3Cl)CC2)nc1)c1oc(N2CCCCC2)nc1C(F)(F)F
- IC50 [2]: 2.27 µM

SMILES: O=C(Nc1ccc(N2CCN(C(=O)Oc3ccccc3Cl)CC2)nc1)c1oc(N2CCCCC2)nc1C(F)(F)F
- IC50 [2]: 1.39 µM

SMILES: COCCN(C)c1ccc(NC(=O)c2oc(-c3ccccc3)nc2C(F)(F)F)cn1
- IC50 [2]: 2.85 µM
- AUC [3]: 12.7 µM·h

SMILES: O=C(Nc1ccc(N2CCN(C(=O)Nc3ccccc3Cl)CC2)nc1)c1oc(N2CCCCC2)nc1C(F)(F)F
- IC50 [4]: > 20 µM
- Activity [1]: -63%
- IC50 [2]: 0.026 µM
- Activity [5]: -28%
- fraction unbound [6]: 0.001
- IC50 [7]: 6.4 µM
- solubility [8]: 10 µM (≈ 5.78 µg/mL)
- AUC [3]: 25 µM·h
- IC50 [9]: > 20 µM
- IC50 [10]: 9.7 µM
- hepatocyte CLint [11]: 16.9 µL/min/1e6 cells
- IC50 [12]: 5 µM
- IC50 [13]: > 20 µM

SMILES: CC(C)OC(=O)N1CCN(c2ccc(NC(=O)c3oc(N4CCCCC4)nc3C(F)(F)F)cn2)CC1
- IC50 [4]: > 20 µM
- Activity [1]: -12%
- IC50 [2]: 1.2 µM
- fraction unbound [6]: 0.004
- IC50 [7]: > 20 µM
- solubility [8]: 100 µM (≈ 51.1 µg/mL)
- AUC [3]: 69 µM·h
- IC50 [9]: > 20 µM
- IC50 [10]: > 20 µM
- inhibition at 10 µM [14]: 40%
- hepatocyte CLint [11]: 24.2 µL/min/1e6 cells
- IC50 [12]: > 20 µM
- IC50 [13]: > 20 µM
